Assay results published in paper PMC10908290 (Drug Design, Development and Therapy, 2024).
Converted amounts (≈) assume the structure as drawn.

Key:
E. coli (MTCC 739) = assay: Antibacterial disc diffusion, E. coli; assay type: cell-based; conditions: Escherichia coli, MTCC739, 24 h, read-out: Diameter of Growth Inhibition Zone
In short: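 Test compound dissolved in DMSO at 100 μg/mL and loaded onto 8 mm sterile filter-paper discs. E. coli MTCC 739 prepared from pure colonies in sterile saline, adjusted to 0.5 McFarland, and swabbed onto Mueller-Hinton agar. Plates incubated 24 h at 37°C, then zone of inhibition measured. Ampicillin as reference. Mean ± SD of three independent experiments.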

mushroom tyrosinase = assay: Mushroom tyrosinase inhibitory activity, spectrophotometric, L-DOPA substrate; assay type: biochemical
[1] = DPPH free radical scavenging; conditions: Table 6, unit not given
In short: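 Test compound solutions (25 or 100 µg/mL in methanol) added to 0.004% (w/v) methanolic DPPH. After 30 min incubation, absorbance read at 517 nm. Percent inhibition calculated against DPPH solution lacking test material. Run in triplicate.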

S. aureus = assay: Minimum inhibitory concentration, S. aureus; assay type: cell-based; conditions: Staphylococcus aureus, read-out: Minimal Inhibitory Concentration (MIC)
E. coli = assay: Minimum inhibitory concentration, E. coli; assay type: cell-based; conditions: Escherichia coli, read-out: Minimal Inhibitory Concentration (MIC)
MCF-7 = assay: Cytotoxic activity, MCF-7; assay type: cell-based; conditions: for CC50: MCF7, read-out: LC50; for SI (Selectivity Index): IC50 value normal cell / IC50 value cancer cell (Vero / MCF-7)
[2] = Cytotoxic activity, normal Vero cell line; assay type: cell-based; conditions: African green monkey, Vero cells (normal cell line)

Structure (SMILES)	zone of inhibition at 100 µg/mL (E. coli (MTCC 739)) [mm]	percentage of tyrosinase inhibition (mushroom tyrosinase; 25 µg/mL) [%]	percentage of tyrosinase inhibition (mushroom tyrosinase; 50 µg/mL) [%]	percentage of tyrosinase inhibition (mushroom tyrosinase; 100 µg/mL) [%]	Tyrosinase inhibition IC50 (mushroom tyrosinase; mean ± SE of three experiments) [µg/mL]	Antioxidant activity (100 µg/mL) [1]	MIC (S. aureus) [µg/mL]	MIC (E. coli) [µg/mL]	CC50 (MCF-7; Homo sapiens) [µg/mL]	IC (TGI) (MCF-7; Homo sapiens, MCF7, read-out: TGI) [µM]	SI (Selectivity Index) (MCF-7)	Cytotoxic activity (MCF-7; Table 6, unit not given, equals MCF-7 LC50)	CC50 [2] [µg/mL]
CC1(C)S[C@@H]2[C@H](NC(=O)[C@H](N)c3ccccc3)C(=O)N2[C@H]1C(=O)O [Ampicillin]	17												
Cc1ccccc1NC(=O)C1C(=O)C(c2ccccc2)c2ccc3c(c21)C(=O)c1ccccc1C3=O (stereo not shown) [Compound 1, 2,6,11-Trioxo-3-Phenyl-N-(o-Tolyl)-2,3,6,11-Tetrahydro-1H-Cyclopenta[a]anthracene-1-Carboxamide]		13.72 ± 0.02	49.30 ± 1.06	51.23 ± 0.23	77.62 ± 1.20	58.11	64 (≈ 136 µM)	> 100	87 ± 0.16 (≈ 185 µM)	60.1 ± 0.09	1.06	87.0± 0.16	93.01 ± 0.05 (≈ 197 µM)
COc1cccc2c1C(=O)c1c(O)c3c(c(O)c1C2=O)C[C@@](O)(C(=O)CO)C[C@@H]3O[C@H]1C[C@H](N)[C@H](O)[C@H](C)O1 [Doxorubicin, reference compound]									0.74 ± 0.01 (≈ 1.36 µM)		26.82		19.85 ± 0.02 (≈ 36.5 µM)
O=c1cc(CO)occ1O [Kojic acid, reference compound]		56.23 ± 1.12	67.21 ± 1.12	84.65 ± 1.62									
